# From ChEMBL document CHEMBL1123779, “Modifications of primaquine as antimalarials. 4. 5-Alkoxy derivatives of primaquine” (J Med Chem, 1987)
# System: Plasmodium berghei
# Assay: Blood schizonticidal antimalarial activity in the trophozoite-induced Plasmodium berghei infection in mice (Mus musculus) at 20 mg/kg
# Assay type: functional
# Set-up: unit not given beside the values
# Details: not given
# In short: (§1)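 Run at the Rane Laboratory in mice infected with blood-induced P. berghei, five animals per group. Activity is the increase in mean survival time over untreated infected controls. A compound counts as active when treated-group MST is more than twice the control MST. Cures are mice surviving at 60 days postinfection.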
row,Compound,Delta MST
1,CCCCCCCCOc1c(OC)cc(NC(C)CCCN)c2ncccc12 (stereo unspecified),2.9
2,COc1cc(NC(C)CCCN)c2ncccc2c1 (stereo unspecified) [PRIMAQUINE],4

# System: Plasmodium cynomolgi
# Assay: Cures in Plasmodium cynomolgi infected Rhesus monkeys (Macaca mulatta) on 10.0 mg/kg/day after 7 days
# Assay type: functional, organism-based
# Details: not given
row,Compound,Cures/no. of animals
1,COc1cc(NC(C)CCCN)c2nccc(C)c2c1OC1CCCC1 (stereo unspecified),Toxic
2,CCCCCCCCCOc1c(OC)cc(NC(C)CCCN)c2nccc(C)c12 (stereo unspecified),Toxic
3,CCCCOCCOc1c(OC)cc(NC(C)CCCN)c2nccc(C)c12 (stereo unspecified),Toxic

# System: Plasmodium berghei
# Assay: Suppressive blood schizonticidal antimalarial activity evaluated in the trophozoite-induced Plasmodium berghei infection in mice (Mus musculus) at a dose 640 mg/kg given as number of toxic deaths
# Assay type: toxicity, organism-based
# Set-up: dose 640 mg/kg
# Details: in vivo
# In short: (§2)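 Rane Laboratory mouse test with blood-induced P. berghei infection, five mice per group. Toxic deaths are deaths occurring before the 6th day postinfection.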
row,Compound,Toxic deaths
1,COc1cc(NC(C)CCCN)c2nccc(C)c2c1OC1CCCC1 (stereo unspecified),5
2,CCCCCCCCOc1c(OC)cc(NC(C)CCCN)c2ncccc12 (stereo unspecified),1
3,COc1cc(NC(C)CCCN)c2ncccc2c1 (stereo unspecified) [PRIMAQUINE],5

# System: Plasmodium cynomolgi
# Assay: Cures in Plasmodium cynomolgi infected Rhesus monkeys (Macaca mulatta) on 1 mg/kg/day after 7 days; cured 2 of 2
# Assay type: functional
# Details: not given
row,Compound,Cures/no. of animals
1,COc1cc(NC(C)CCCN)c2nccc(C)c2c1OC1CCCC1 (stereo unspecified),2
2,CCCCCCCCOc1c(OC)cc(NC(C)CCCN)c2ncccc12 (stereo unspecified),2

# System: Mus musculus
# Assay: Suppressive blood schizonticidal antimalarial activity evaluated in the trophozoite-induced Plasmodium berghei infection in mice (Mus musculus) at a dose 640 mg/kg given as no. of cures
# Assay type: functional
# Details: not given
# In short: (§3)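 Run at the Rane Laboratory with blood-induced P. berghei infections in mice, five animals per group. A cure is a mouse surviving to 60 days postinfection. Deaths before day 6 are recorded separately as toxic deaths. Activity is scored from the increase in mean survival time over untreated controls, and counts as active when treated MST is more than twice control MST.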
row,Compound,Cures
1,CCCCCCCCCOc1c(OC)cc(NC(C)CCCN)c2nccc(C)c12 (stereo unspecified),4

# System: Mus musculus
# Assay: Suppressive blood schizonticidal antimalarial activity evaluated in the trophozoite-induced Plasmodium berghei infection in mice (Mus musculus) at a dose 160 mg/kg given as no. of toxic deaths
# Assay type: functional
# Details: not given
# In short: as §2
row,Compound,Toxic deaths
1,COc1cc(NC(C)CCCN)c2nccc(C)c2c1OC1CCCC1 (stereo unspecified),5
2,CCCCOCCOc1c(OC)cc(NC(C)CCCN)c2nccc(C)c12 (stereo unspecified),3
3,COc1cc(NC(C)CCCN)c2ncccc2c1 (stereo unspecified) [PRIMAQUINE],2

# System: Mus musculus
# Assay: Suppressive blood schizonticidal antimalarial activity evaluated in the trophozoite-induced Plasmodium berghei infection in mice (Mus musculus) at a dose 320 mg/kg given as number of cures
# Assay type: functional
# Details: not given
# In short: as §3
row,Compound,Cures
1,CCCCCCCCCOc1c(OC)cc(NC(C)CCCN)c2nccc(C)c12 (stereo unspecified),4

# System: Plasmodium cynomolgi
# Assay: Cures in Plasmodium cynomolgi infected Rhesus monkeys (Macaca mulatta) on 0.316 mg/kg/day after 7 days; cured 0 of 1
# Assay type: functional
# Details: not given
row,Compound,Cures/no. of animals
1,CCCCCCCCOc1c(OC)cc(NC(C)CCCN)c2ncccc12 (stereo unspecified),0

# System: Plasmodium cynomolgi
# Assay: Cures in Plasmodium cynomolgi infected Rhesus monkeys (Macaca mulatta) on 0.316 mg/kg/day after 7 days; cures 2 of 2
# Assay type: functional
# Details: not given
row,Compound,Cures/no. of animals
1,COc1cc(NC(C)CCCN)c2nccc(C)c2c1OC1CCCC1 (stereo unspecified),2
2,CCCCOCCOc1c(OC)cc(NC(C)CCCN)c2nccc(C)c12 (stereo unspecified),2

# System: Mus musculus
# Assay: Suppressive blood schizonticidal antimalarial activity evaluated in the trophozoite-induced Plasmodium berghei infection in mice (Mus musculus) at a dose 320 mg/kg given as no. of toxic deaths
# Assay type: functional
# Details: not given
# In short: as §2
row,Compound,Toxic deaths
1,COc1cc(NC(C)CCCN)c2nccc(C)c2c1OC1CCCC1 (stereo unspecified),5
2,CCCCOCCOc1c(OC)cc(NC(C)CCCN)c2nccc(C)c12 (stereo unspecified),4
3,COc1cc(NC(C)CCCN)c2ncccc2c1 (stereo unspecified) [PRIMAQUINE],5

# System: Mus musculus
# Assay: Suppressive blood schizonticidal antimalarial activity evaluated in the trophozoite-induced Plasmodium berghei infection in mice (Mus musculus) at a dose 2.5 mg/kg
# Assay type: functional
# Details: not given
# In short: as §1
row,Compound,Delta MST
1,COc1cc(NC(C)CCCN)c2nccc(C)c2c1OC1CCCC1 (stereo unspecified),6.1
2,CCCCCCCCCOc1c(OC)cc(NC(C)CCCN)c2nccc(C)c12 (stereo unspecified),7.9
3,CCCCOCCOc1c(OC)cc(NC(C)CCCN)c2nccc(C)c12 (stereo unspecified),3.3

# System: Plasmodium cynomolgi
# Assay: Cures in Plasmodium cynomolgi infected Rhesus monkeys (Macaca mulatta) on 0.1 mg/kg/day after 7 days (x7); cured 0 of 2
# Assay type: functional
# Details: not given
row,Compound,Cures/no. of animals
1,COc1cc(NC(C)CCCN)c2nccc(C)c2c1OC1CCCC1 (stereo unspecified),0
2,CCCCCCCCCOc1c(OC)cc(NC(C)CCCN)c2nccc(C)c12 (stereo unspecified),0
3,CCCCCCCCOc1c(OC)cc(NC(C)CCCN)c2ncccc12 (stereo unspecified),0
4,COc1cc(NC(C)CCCN)c2ncccc2c1 (stereo unspecified) [PRIMAQUINE],0

# System: Mus musculus
# Assay: Suppressive blood schizonticidal antimalarial activity evaluated in the trophozoite-induced Plasmodium berghei infection in mice (Mus musculus) at a dose 80 mg/kg
# Assay type: functional
# Set-up: unit not given beside the values
# Details: not given
# In short: as §1
row,Compound,Delta MST
1,CCCCCCCCOc1c(OC)cc(NC(C)CCCN)c2ncccc12 (stereo unspecified),8.1
2,COc1cc(NC(C)CCCN)c2ncccc2c1 (stereo unspecified) [PRIMAQUINE],9.4

# System: Mus musculus
# Assay: Suppressive blood schizonticidal antimalarial activity evaluated in the trophozoite-induced Plasmodium berghei infection in mice (Mus musculus) at a dose 20 mg/kg given as no. of cures
# Assay type: functional
# Details: not given
# In short: as §3
row,Compound,Cures
1,COc1cc(NC(C)CCCN)c2nccc(C)c2c1OC1CCCC1 (stereo unspecified),1
2,CCCCCCCCCOc1c(OC)cc(NC(C)CCCN)c2nccc(C)c12 (stereo unspecified),3
3,CCCCOCCOc1c(OC)cc(NC(C)CCCN)c2nccc(C)c12 (stereo unspecified),4

# System: Mus musculus
# Assay: Suppressive blood schizonticidal antimalarial activity evaluated in the trophozoite-induced Plasmodium berghei infection in mice (Mus musculus) at a dose 160 mg/kg given as no. of cures
# Assay type: functional
# Details: not given
# In short: as §3
row,Compound,Cures
1,CCCCCCCCCOc1c(OC)cc(NC(C)CCCN)c2nccc(C)c12 (stereo unspecified),4

# System: Plasmodium cynomolgi
# Assay: Cures in Plasmodium cynomolgi infected Rhesus monkeys (Macaca mulatta) on 0.1 mg/kg/day after 7 days; cured 1 of 3
# Assay type: functional
# Details: not given
row,Compound,Cures/no. of animals
1,CCCCOCCOc1c(OC)cc(NC(C)CCCN)c2nccc(C)c12 (stereo unspecified),1

# System: Mus musculus
# Assay: Suppressive blood schizonticidal antimalarial activity evaluated in the trophozoite-induced Plasmodium berghei infection in mice (Mus musculus) at a dose 40 mg/kg
# Assay type: functional
# Set-up: unit not given beside the values
# Details: not given
# In short: as §1
row,Compound,Delta MST
1,CCCCCCCCOc1c(OC)cc(NC(C)CCCN)c2ncccc12 (stereo unspecified),6.7
2,COc1cc(NC(C)CCCN)c2ncccc2c1 (stereo unspecified) [PRIMAQUINE],5

# System: Mus musculus
# Assay: Suppressive blood schizonticidal antimalarial activity evaluated in the trophozoite-induced Plasmodium berghei infection in mice (Mus musculus) at a dose 10 mg/kg
# Assay type: functional
# Details: not given
# In short: as §1
row,Compound,Delta MST
1,COc1cc(NC(C)CCCN)c2nccc(C)c2c1OC1CCCC1 (stereo unspecified),6.9

# System: Mus musculus
# Assay: Suppressive blood schizonticidal antimalarial activity evaluated in the trophozoite-induced Plasmodium berghei infection in mice (Mus musculus) at a dose 80 mg/kg given as no. of cures
# Assay type: functional
# Details: not given
# In short: as §3
row,Compound,Cures
1,COc1cc(NC(C)CCCN)c2nccc(C)c2c1OC1CCCC1 (stereo unspecified),1
2,CCCCCCCCCOc1c(OC)cc(NC(C)CCCN)c2nccc(C)c12 (stereo unspecified),5

# System: Plasmodium cynomolgi
# Assay: Cures in Plasmodium cynomolgi infected Rhesus monkeys (Macaca mulatta) on 0.316 mg/kg/day after 7 days; cured 0 of 2
# Assay type: functional
# Details: not given
row,Compound,Cures/no. of animals
1,CCCCCCCCCOc1c(OC)cc(NC(C)CCCN)c2nccc(C)c12 (stereo unspecified),0
2,COc1cc(NC(C)CCCN)c2ncccc2c1 (stereo unspecified) [PRIMAQUINE],0

# System: Mus musculus
# Assay: Suppressive blood schizonticidal antimalarial activity evaluated in the trophozoite-induced Plasmodium berghei infection in mice (Mus musculus) at a dose 320 mg/kg
# Assay type: functional
# Details: not given
# In short: as §1
row,Compound,Delta MST
1,CCCCCCCCOc1c(OC)cc(NC(C)CCCN)c2ncccc12 (stereo unspecified),6.3

# System: Mus musculus
# Assay: Suppressive blood schizonticidal antimalarial activity evaluated in the trophozoite-induced Plasmodium berghei infection in mice (Mus musculus) at a dose 160 mg/kg
# Assay type: functional
# Details: not given
# In short: as §1
row,Compound,Delta MST
1,CCCCCCCCOc1c(OC)cc(NC(C)CCCN)c2ncccc12 (stereo unspecified),12.1

# System: Plasmodium cynomolgi
# Assay: Cures in Plasmodium cynomolgi infected Rhesus monkeys (Macaca mulatta) on 1 mg/kg/day after 7 days; cured 1 of 1
# Assay type: functional
# Details: not given
row,Compound,Cures/no. of animals
1,CCCCCCCCCOc1c(OC)cc(NC(C)CCCN)c2nccc(C)c12 (stereo unspecified),1
2,CCCCOCCOc1c(OC)cc(NC(C)CCCN)c2nccc(C)c12 (stereo unspecified),1

# System: Plasmodium cynomolgi
# Assay: Radical curative antimalarial activity against Plasmodium cynomolgi in Rhesus monkeys (Macaca mulatta) at 1 mg/kg/day over 7 days; cured 1 of 2
# Assay type: functional
# Details: not given
row,Compound,Cures/no. of animals
1,COc1cc(NC(C)CCCN)c2ncccc2c1 (stereo unspecified) [PRIMAQUINE],1

# System: Plasmodium berghei
# Assay: Blood schizonticidal activity in trophozoite-induced Plasmodium berghei infected mice (Mus musculus) at 40 mg/kg; numbers cured
# Assay type: functional
# Details: not given
# In short: as §3
row,Compound,Cures
1,COc1cc(NC(C)CCCN)c2nccc(C)c2c1OC1CCCC1 (stereo unspecified),2
2,CCCCCCCCCOc1c(OC)cc(NC(C)CCCN)c2nccc(C)c12 (stereo unspecified),5
3,CCCCOCCOc1c(OC)cc(NC(C)CCCN)c2nccc(C)c12 (stereo unspecified),2

# System: Mus musculus
# Assay: Suppressive blood schizonticidal antimalarial activity evaluated in the trophozoite-induced Plasmodium berghei infection in mice (Mus musculus) at a dose 80 mg/kg given as no. of toxic deaths
# Assay type: functional
# Details: not given
# In short: as §2
row,Compound,Toxic deaths
1,CCCCOCCOc1c(OC)cc(NC(C)CCCN)c2nccc(C)c12 (stereo unspecified),4

# System: Mus musculus
# Assay: Suppressive blood schizonticidal antimalarial activity evaluated in the trophozoite-induced Plasmodium berghei infection in mice (Mus musculus) at a dose 5 mg/kg
# Assay type: functional
# Set-up: unit not given beside the values
# Details: not given
# In short: as §1
row,Compound,Delta MST
1,COc1cc(NC(C)CCCN)c2nccc(C)c2c1OC1CCCC1 (stereo unspecified),6.9
2,CCCCCCCCCOc1c(OC)cc(NC(C)CCCN)c2nccc(C)c12 (stereo unspecified),9.7
3,CCCCOCCOc1c(OC)cc(NC(C)CCCN)c2nccc(C)c12 (stereo unspecified),4.3

# System: Mus musculus
# Assay: Suppressive blood schizonticidal antimalarial activity evaluated in the trophozoite-induced Plasmodium berghei infection in mice (Mus musculus) at a dose 10 mg/kg given as no. of cures
# Assay type: functional
# Details: not given
# In short: as §3
row,Compound,Cures
1,CCCCCCCCCOc1c(OC)cc(NC(C)CCCN)c2nccc(C)c12 (stereo unspecified),2
2,CCCCOCCOc1c(OC)cc(NC(C)CCCN)c2nccc(C)c12 (stereo unspecified),3
